Screening results: PubChem, several laboratories
A selection: hits, their analogues and other compounds. The true share with any hit is near 1.6%.
PABP polyA inh = PABP poly(A) RNA binding inhibitors, primary screen, biochemical, fluorescence polarization, uHTS. calls only at 35 µM. 290,000 compounds, 1% hits. AID 2014, 2009;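 further: calls also rest on retests at 20 µM and on dose response follow-up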
Target sequence (P11940 whole entry, looked up): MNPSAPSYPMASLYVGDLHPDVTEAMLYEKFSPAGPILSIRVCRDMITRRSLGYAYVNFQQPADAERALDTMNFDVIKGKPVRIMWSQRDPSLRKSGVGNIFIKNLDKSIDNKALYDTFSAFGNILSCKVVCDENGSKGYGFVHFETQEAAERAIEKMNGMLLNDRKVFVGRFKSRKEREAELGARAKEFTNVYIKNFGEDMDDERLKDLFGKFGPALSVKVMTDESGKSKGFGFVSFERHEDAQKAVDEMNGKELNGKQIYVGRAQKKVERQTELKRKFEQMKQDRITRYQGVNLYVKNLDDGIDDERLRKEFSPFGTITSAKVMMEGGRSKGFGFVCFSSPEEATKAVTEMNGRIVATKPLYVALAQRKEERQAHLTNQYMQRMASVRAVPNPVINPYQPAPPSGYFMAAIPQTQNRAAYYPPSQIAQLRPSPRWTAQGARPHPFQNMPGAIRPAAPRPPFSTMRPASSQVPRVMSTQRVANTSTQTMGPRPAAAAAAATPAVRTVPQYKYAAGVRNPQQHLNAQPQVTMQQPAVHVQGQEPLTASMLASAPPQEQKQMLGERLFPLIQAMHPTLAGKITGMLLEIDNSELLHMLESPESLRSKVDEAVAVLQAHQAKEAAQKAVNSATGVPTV
eIF4H inh = human eIF4H binding inhibitors, primary screen, translation initiation inhibitor project, biochemical, uHTS, fluorescence polarization; inhibition, % at 35 µM; 290,000 compounds, 0.94% hits; Eukaryotic translation initiation factor 4H (Homo sapiens), Q15056; eIF4H fluorescence polarization binding assay;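 further: calls also rest on retests at 20 µM and on dose response follow-up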
TCR CD3 inh = inhibitors of human TCR-CD3 interaction, primary screen, biochemical, fluorescence, TAMRA-labeled TCR probe. inhibition, % at 9.4 µM. AID 651800, 2012. 360,000 compounds, 0.37% hits. T-cell receptor (TCR); in the data active means inhibition above about 19%;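 further: recombinant mutant TCR 2C K166C tagged with TAMRA read by polarization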
RBBP9 inh = human RBBP9 inhibitors, primary screen, biochemical, fluorescence polarization, FP-Rh probe, HTS | Serine hydrolase RBBP9 (Homo sapiens), O75884 | recombinant RBBP9 | inhibition, % at 7.94 µM | 220,000 compounds, 0.2% hits | AID 1515, 2009;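 active means inhibition above the campaign mean of all tested compounds plus 3 SD, cut at about 14% in these data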
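Measured by – fluorescence polarization · Test system – RBBP9 protein · Input – 2.5 µM RBBP9 dispensing solution, before mixing · Measure – percent inhibition from mP, scaled between DMSO and no-protein wells · Benchmarks – DMSO-treated enzyme wells and wells lacking RBBP9 · Times – preincubation 30 min plus labeling 45 min at 25 °C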
PABP1 MLLE inh = inhibitors of PABP1 MLLE–PAM2 peptide binding, primary screen, biochemical, fluorescence polarization, FITC-PAM2, GST-MLLE; Polyadenylate-binding protein 1 (Homo sapiens), P11940; inhibition, % at 20 µM; 360,000 compounds, 0.36% hits; AID 588489, 2011; in the data active means inhibition above about 35%, passing the limit was not always enough
Large screens that a line does not name were inactive. Unless noted, how the calls were made is not given here.

O=C(c1ccco1)N1CCN(C2=NS(=O)(=O)c3ccccc32)CC1	none
Cc1ccc(-n2nnnc2SCn2nnc3ccccc3c2=O)cc1	none
CC(C)Oc1ccc(CN=C(N)N=C(N)N)cc1Cl	PABP polyA inh active, eIF4H inh active
CCC1CCCCN1CCCNS(=O)(=O)c1ccc2c(c1)oc(=O)n2C (stereo not given)	PABP polyA inh active (no result: RBBP9 inh)
CCN1CCc2c(sc(NC(=S)NC(=O)c3ccco3)c2C(N)=O)C1	PABP polyA inh active, eIF4H inh 85
COCCn1c(C)cc(C(=O)CSc2nnc(-c3cccnc3)n2-c2ccccc2F)c1C	PABP polyA inh active
CCN(CC)c1ccc(/C=C2\CCC(/C=C(\C#N)C(=O)Nc3ccccc3F)=C2N2CCOCC2)cc1	eIF4H inh 61
Cc1ccc(NC(=O)c2sc3nc4c(c(-c5ccco5)c3c2N)CCC4)cc1	PABP polyA inh active, eIF4H inh 82.0
COC(=O)CC#C[C@@H](C)[C@H](NS(=O)(=O)c1ccc(C)cc1)C(C)(C)C	none (no result: PABP polyA inh, eIF4H inh, RBBP9 inh, PABP1 MLLE inh)
S=C1NCN(CC2CC2)CN1	none (no result: PABP polyA inh, eIF4H inh, RBBP9 inh, PABP1 MLLE inh)
[O-][n+]1cccc2cccc(O)c21	none (no result: PABP polyA inh, eIF4H inh, RBBP9 inh)
COc1ccc(C(=O)O)cc1NC(=S)NC(=O)/C=C/c1ccc(C(C)C)cc1	PABP1 MLLE inh 39 (no result: RBBP9 inh)
N#CC12COC3(CCCCC3C1(C#N)C#N)OC2=N (stereo not given)	PABP polyA inh inconclusive, eIF4H inh inconclusive, PABP1 MLLE inh 49
COc1cc2c(cc1OC)CN(C(=O)CC1CC3CCC1C3)CC2 (stereo not given)	none
CC(=O)NC(Cc1ccccc1)C(=O)OCC(=O)c1ccc(Cl)cc1 (stereo not given)	PABP polyA inh active, eIF4H inh active
COc1ccc2c(c1)CCN1C2CCN2C(=O)CCC21 (stereo not given)	PABP polyA inh active, eIF4H inh 73, PABP1 MLLE inh 58
CCC1CCCCN1CCNS(=O)(=O)c1ccc2c(c1)oc(=O)n2C (stereo not given)	none
CCN(CC)CCCN1C(=O)C(O)=C(C(=O)c2ccc(C)o2)C1c1ccc(C)o1 (stereo not given)	PABP polyA inh active
S=C(Nc1ccc2nc(-c3ccccn3)c(-c3ccccn3)nc2c1)N1CCOCC1	PABP1 MLLE inh 46
COc1ccc(CNC(=O)C(c2ccco2)N(Cc2cccs2)C(=O)Cc2cccs2)cc1 (stereo not given)	none
Cc1ccc(N=C2NC(=O)CS2)cc1	none
Cc1ccc(Nc2ccc(N)cc2S(=O)(=O)O)cc1	none
CCCN1CCCCC(NC(=O)c2ccc(C)cc2C)C1=O (stereo not given)	none (no result: PABP polyA inh, eIF4H inh, RBBP9 inh, PABP1 MLLE inh)
CCCCCCc1cc2cc(C(=O)NC)c(=N)oc2cc1O	none
Cc1cc(N2CCN(CC(C)(C)O)C[C@H]2C)ccc1N1CCN(Cc2ccccc2)[C@H](C)C1	none (no result: PABP polyA inh, eIF4H inh, RBBP9 inh, PABP1 MLLE inh)
CCN(CC)CCCNc1ncnc2ccccc12	PABP polyA inh active
CC(C)NC(=O)C1(C)CN(S(C)(=O)=O)CC(=O)N1C1CC1 (stereo not given)	none (no result: PABP polyA inh, eIF4H inh, RBBP9 inh, PABP1 MLLE inh)
CCCCn1c(-c2ccc(Cl)c(Cl)c2)nc2cc3[nH]c(=O)c(C(C)C)nc3cc21	none (no result: RBBP9 inh)
COc1ccc(-n2c(CN3CCC(C(N)=O)CC3)nc3ccc([N+](=O)[O-])cc3c2=O)c(OC)c1	eIF4H inh active
CCCOC(=O)c1c(NC(=O)C2CCCO2)sc(C(=O)OC)c1C (stereo not given)	PABP1 MLLE inh 45
CC(=O)O/N=C1\C(=O)N(Cc2ccc(C)cc2)c2ccccc21	none
CCCN1CCCCC(NC(=O)OC(C)(C)C)C1=O (stereo not given)	none (no result: PABP polyA inh, eIF4H inh, RBBP9 inh, PABP1 MLLE inh)
O=C1c2ccccc2CC1Sc1nnc(-c2ccncc2)o1 (stereo not given)	PABP polyA inh active, eIF4H inh 4.2
Cc1noc(C)c1S(=O)(=O)N(C)C[C@@H]1OCc2cn(nn2)CCCC(=O)N([C@H](C)CO)C[C@H]1C	none (no result: PABP polyA inh, eIF4H inh, RBBP9 inh, PABP1 MLLE inh)
COc1ccc(-c2c(C)nc(N)nc2-c2ccc(OC)cc2O)cc1	PABP polyA inh active, eIF4H inh 66 (no result: RBBP9 inh)
CCC(CC)c1nnc(NC(=O)C2CC(=O)N(CCc3ccc(F)cc3)C2)s1 (stereo not given)	PABP1 MLLE inh 31.7 (no result: RBBP9 inh)
